According to ChEMBL document CHEMBL1143381 (J Med Chem, 2009):
Calls of active or inactive are those of the source. The rule behind the calls is not given here.

Columns and labels:
K562 [1] = experiment: Potentiation of doxorubicin-induced growth inhibition in human doxorubicin-resistant K562 cells expressing Pgp at 3 uM after 72 hrs by MTT assay; assay type: functional, cell-based
In short: (§1)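 MTT assay: cells seeded at 3000/well with doxorubicin (0.001–0.1 µM in K562; 0.1–10 µM in K562/DOX), alone or with modulator, for 72 h at 37 °C. Doxorubicin IC50 is the 50% drop in MTT conversion versus untreated cells, read from plots. RF is the IC50 without modulator divided by the IC50 with modulator. Values are mean ± SE of ≥3 runs, or mean of two runs, in quadruplicate cultures.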

K562 [2] = experiment: Potentiation of doxorubicin-induced growth inhibition in human doxorubicin-resistant K562 cells expressing Pgp at 1 uM after 72 hrs by MTT assay; assay type: functional, cell-based; in short: as §1
K562 [3] = experiment: Cytotoxicity against human doxorubicin-resistant K562 cells expressing Pgp assessed as cell viability by trypan blue exclusion assay; assay type: functional
K562 [4] = experiment: Reversal of P-glycoprotein-mediated multidrug resistance in human anthracycline-resistant K562 cells assessed as drug level causing 50% increase in nuclear concentration of pirarubicin by spectrofluorimetry; assay type: cell-based
In short: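 K562/DOX cells were grown in RPMI 1640 with 10% FCS at 37 °C, 5% CO2, and kept resistant by a monthly 3-day exposure to 400 nM doxorubicin. Cultures were started at 5 × 10^5 cells/mL and used 24 h later. Pirarubicin uptake was followed as fluorescence decrease at 590 nm (ex 480 nm) in 2 mL buffer at 37 °C.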

K562 [5] = experiment: Cytotoxicity against human doxorubicin-sensitive K562 cells after 72 hrs by MTT assay; assay type: functional, cell-based; details: K562, 72 h; in short: as §1
K562 [6] = experiment: Cytotoxicity against human doxorubicin-resistant K562 cells expressing Pgp after 72 hrs by MTT assay; assay type: functional, cell-based; details: K562, 72 h; in short: as §1

COc1ccc(CCN(C)CCCC(C#N)(c2ccc(OC)c(OC)c2)C(C)C)cc1OC (configuration not stated)
Activity (K562 [1]): Active | Activity (K562 [2]): Active | Activity (K562 [3]): >95%

COc1ccc(C(C#N)(CCCNCc2c3ccccc3cc3ccccc23)C(C)C)cc1OC (configuration not stated)
Activity (K562 [4]): 0.05 µM

COc1cc(C(=O)OCCCN(C)CCCOC(=O)c2c3ccccc3cc3ccccc23)cc(OC)c1OC
Activity (K562 [4]): 0.6 µM

COc1cccc2c1C(=O)c1c(O)c3c(c(O)c1C2=O)C[C@@](O)(C(=O)CO)C[C@@H]3O[C@H]1C[C@H](N)[C@H](O)[C@H](C)O1 [DOXORUBICIN]
IC50 (K562 [5]): 32 nM | IC50 (K562 [6]): 2840 nM
